Assay outcomes deposited in PubChem BioAssay by The Scripps Research Institute Molecular Screening Center.
Most compounds without a hit are left out; they make up all but 2.8% or so of the library.
PAFAH1B3 inh – PAFAH1B3 (human) inhibition; Q15102; inhibition, % at 3.39 µM; recombinant PAFAH1B3, FP-rhodamine probe, fluorescence polarization; 340,000 compounds, 0.28% hits;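 active = inhibition above the screen-wide average of all tested compounds plus 3 SD, cut at about 25% in these data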;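 also: 0% = enzyme with DMSO only and 100% = wells lacking PAFAH1B3 protein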
Target sequence (Q15102 whole entry, looked up): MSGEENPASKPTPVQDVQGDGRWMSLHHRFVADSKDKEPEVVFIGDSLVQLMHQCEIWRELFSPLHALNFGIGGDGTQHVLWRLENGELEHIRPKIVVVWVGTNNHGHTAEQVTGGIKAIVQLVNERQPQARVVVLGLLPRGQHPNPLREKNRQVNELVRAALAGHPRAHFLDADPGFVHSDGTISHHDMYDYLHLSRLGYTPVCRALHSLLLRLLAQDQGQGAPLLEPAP
PAFAH2 inh – inhibitors of human PAFAH2. recombinant PAFAH2, FP-rhodamine activity probe, fluorescence polarization. 340,000 compounds, 0.99% hits. AID 492956. Q99487. inhibition, % at 3.39 µM;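 active = inhibition above the mean over all tested compounds plus 3 SD, cut at about 30% in these data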;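 also: inhibitors block probe labeling of enzyme so polarization drops; 0% = enzyme with DMSO and 100% = wells lacking PAFAH2 protein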
HTRA1 inhibitor – blocks human HTRA1 serine peptidase; recombinant HTRA1, FP-rhodamine activity-based probe, fluorescence polarization; 340,000 compounds, 0.5% hits; Q92743; inhibition, % at 5.96 µM; in the data active = inhibition above about 36%;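 also: 0% = enzyme with DMSO and 100% = wells lacking enzyme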
ABHD4 inh – ABHD4 (mouse) inhibition, primary FP screen | Q8VD66 | purified mABHD4, FP-Rh probe fluorescence polarization | inhibition, % at 8.92 µM | 370,000 compounds, 0.54% hits | AID 720543;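 active = inhibition exceeding the mean over every tested compound plus 3 SD, cut at about 30% in these data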;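 also: 0% = plate median of compound wells and 100% = S159A mutant with DMSO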
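Assay system: mABHD4 protein; medium: HEPES pH 7.0, NaCl, Pluronic buffer; dosing: 8.92 µM, single dose; schedule: 45 min + 60 min at 25 °C; signal: FP readout, ex 525 nm / em 598 nm; read-out: normalized percent inhibition of probe labeling; repeats: single replicate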
pPAFAH inh – inhibitors of human plasma PAF acetylhydrolase (pPAFAH); Q13093; recombinant pPAFAH, FP-rhodamine probe fluorescence polarization; 330,000 compounds, 1.5% hits; inhibition, % at 3.39 µM;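 active = inhibition above the mean inhibition across the screen plus 3 SD, cut at about 25% in these data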;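 also: inhibitors block binding of the rhodamine activity-based probe so polarization drops; 0% = enzyme with DMSO and 100% = wells lacking pPAFAH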
PAFAH1B2 FP inh – blocks human PAF acetylhydrolase 1b catalytic subunit 2. P68402. recombinant PAFAH1B2, FP-rhodamine activity probe, fluorescence polarization. inhibition, % at 3.39 µM. 340,000 compounds, 1.2% hits;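 active = inhibition above the mean of all tested compounds plus 3 SD, cut at about 24% in these data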;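 also: 0% = enzyme with DMSO and 100% = wells lacking PAFAH1B2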
Target sequence (P68402 whole entry, looked up): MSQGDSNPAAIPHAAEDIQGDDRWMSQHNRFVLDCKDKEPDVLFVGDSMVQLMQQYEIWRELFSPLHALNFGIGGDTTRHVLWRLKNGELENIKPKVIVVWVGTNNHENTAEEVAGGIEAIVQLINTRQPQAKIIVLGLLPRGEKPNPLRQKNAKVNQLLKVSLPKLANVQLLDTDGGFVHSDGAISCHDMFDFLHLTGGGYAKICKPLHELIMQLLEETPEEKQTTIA
pPAFAH confirm – confirmation of human plasma PAF acetylhydrolase (pPAFAH) inhibitors; shares compounds with pPAFAH inh; recombinant pPAFAH, FP-Rh probe fluorescence polarization; inhibition, % at 3.39 µM; 2,300 compounds, 72% hits;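 active = mean inhibition of the triplicate above the hit cutoff set for the earlier primary screen, cut at about 25% in these data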;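 also: 0% = enzyme with DMSO and 100% = wells lacking pPAFAH enzyme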
Active calls of the source: *; . = no result given.

SMILES | PAFAH1B3 inh | PAFAH2 inh | HTRA1 inhibitor | ABHD4 inh | pPAFAH inh | PAFAH1B2 FP inh | pPAFAH confirm
COCCCN1C(=O)[C@H](CC(=O)NCCCN2CCCC2=O)[C@]2(C(=O)OC)CCCCC=C12 | . | . | . | -2.2 | . | . | .
CCOc1cc(CNc2ccc(O)cc2)ccc1OCc1ccc(Cl)cc1Cl | 16.2 | 11.0 | 62.3* | . | 36.0* | 11.2 | 21.5
O=C(CN1CCN(c2nc(-c3ccccc3)cs2)CC1)Nc1ccc(Cl)c(Cl)c1 | . | . | . | -2.0 | . | . | .
COc1ccc(OC)c(C2C(C#N)=C(N)Oc3cc(N)ccc32)c1 (stereo not drawn) | -0.2 | 3.4 | 8.2 | 25.9 | 35.8* | 0.0 | 0.8
CCc1cc2cccc(C)c2nc1SCC(=O)NC1CCCC1 | 0.7 | -10.2 | -3.1 | -5.8 | 3.8 | 5.1 | .
COc1ccc(N(Cc2cc3cccc(C)c3[nH]c2=O)S(=O)(=O)c2ccc(OC)cc2)cc1 | 7.5 | 5.4 | 0.7 | 2.4 | 65.8* | 4.6 | 2.4
COc1cc(/C=C2\CCCc3c2nc2ccccc2c3C(=O)O)cc(OC)c1O | 4.9 | 9.9 | 9.6 | 15.3 | 8.9 | -1.3 | .
COc1ccc(CCNC(=O)c2ccc3nc(-c4ccco4)c(-c4ccco4)nc3c2)cc1OC | 22.2 | 23.4 | 21.4 | . | 44.0* | 11.4 | 20.1
COc1ccccc1NS(=O)(=O)c1cccc(C(=O)NCC(c2ccccc2OC)N2CCCC2)c1 (stereo not drawn) | 4.6 | 3.9 | -2.3 | 4.2 | 2.6 | 1.0 | .
O=C1COc2ccc(C(=O)COC(=O)/C=C/c3ccc(Br)o3)cc2N1 | -2.1 | 7.6 | -0.3 | -0.8 | 38.5* | -7.1 | 21.6
Cc1c(C)c2cc(Cl)c(O)c(CN(C)C)c2oc1=O | 3.0 | 0.0 | 6.3 | 1.5 | -0.3 | 0.4 | .
CCCC1CCC2(CC1)CCC2OC(=O)Nc1ccccc1C (stereo not drawn) | . | . | . | -15.2 | . | . | .
Cc1ccc(-c2nn(-c3ccccc3)cc2C2CC(c3cccs3)=NN2C(=O)CCCC(=O)O)cc1 (stereo not drawn) | 5.3 | 1.0 | -9.7 | 6.0 | 39.8* | 8.3 | 4.7
COC(=O)C1CCN(C(=O)C2CC(=O)N(c3ccc(OC)cc3)C2c2ccc(OC)cc2)CC1 (stereo not drawn) | . | . | . | 1.2 | . | . | .
COc1cc(/C=N/NC(=O)c2ccc(CN3C(=O)c4cccc5cccc3c45)cc2)cc(OC)c1O | 19.3 | -14.4 | -3.4 | 14.0 | 38.4* | 8.7 | 20.3
C=CCNC(=S)Nc1ccc2nsnc2c1 | 7.5 | 7.1 | 2.2 | 11.5 | 3.1 | 5.6 | .
CN(C)/C=C/C(=O)/C=C/c1ccc(Cl)cc1Cl | 4.2 | 9.0 | 19.6 | 6.3 | 37.6* | 4.9 | 4.0
CCCC1CCC2(CC1)CCC2OC(=S)Nc1ccccc1Cl (stereo not drawn) | . | . | . | -10.5 | . | . | .
O=C(c1coc(=O)c(Br)c1)N1CCCc2ccccc21 | 7.2 | 26.6 | 14.0 | 16.2 | 43.4* | 6.7 | 5.9
CN1CCN(Cc2cc(=O)oc3cc4c(cc23)CCC4)CC1 | 2.3 | 0.3 | 3.9 | 12.4 | 36.6* | 7.2 | 8.7
C=CCn1c(SCC(=O)c2ccc(O)c(O)c2)nnc1-c1cccnc1 | 7.5 | 23.9 | 16.1 | 18.4 | 50.3* | 4.0 | 18.8
COCCN=C1Sc2nc3cc(C)c(C)cc3cc2CN1Cc1cccs1 | -7.2 | -2.6 | -7.0 | 5.7 | 1.7 | -0.6 | .
O=C(COC(=O)c1cccc(F)c1)Nc1cccc(S(=O)(=O)N2CCOCC2)c1 | . | . | 0.7 | -7.3 | . | . | .
COc1ccc(-c2csc(N3CCN(C(=O)c4ccco4)CC3)n2)cc1 | 3.5 | 4.4 | -1.7 | 4.9 | 1.6 | 9.5 | .
CN(Cc1ccccc1)S(=O)(=O)c1cccc(C(=O)OCc2ccccc2Cl)c1 | . | . | . | -6.4 | . | . | .
SMILES | PAFAH1B3 inh | PAFAH2 inh | HTRA1 inhibitor | ABHD4 inh | pPAFAH inh | PAFAH1B2 FP inh | pPAFAH confirm
COc1ccc(-c2csc(NC(=O)c3ccccc3NS(=O)(=O)c3ccc(C)cc3)n2)cc1 | 6.0 | 35.8* | -49.8 | -31.9 | 39.0* | 14.6 | 49.1*
O=C(CSc1c(F)c(F)cc(F)c1F)Nc1ccc(C2SCCS2)cc1 | 8.3 | 7.0 | -6.2 | 0.6 | 89.8* | -3.0 | 4.5
O=C(N/N=C/C=C/c1ccco1)c1ccncc1 | 18.8 | 5.8 | 9.8 | 6.6 | 9.3 | 5.8 | .
CC(C)=CCC/C(C)=C/CNC(=O)C[C@H]1C[C@H](C(=O)N2CCCCC2)[C@@]2(C)c3[nH]c4cc(-c5ccco5)ccc4c3CCN2C1=O | 5.2 | 8.4 | -12.8 | 4.5 | 41.4* | 1.5 | 23.5
CC(=O)N(C)c1ccc(N=Cc2cc3c(cc2[N+](=O)[O-])OCO3)cc1 | 2.7 | 6.4 | 10.5 | 27.9 | 6.9 | 3.7 | .
COc1cc(/C=N/NC(=O)c2nc(-c3ccccc3)n(-c3ccccc3)n2)ccc1O | 10.1 | 4.1 | -1.5 | 10.0 | 7.3 | 7.1 | .
O=C1NC(=S)S/C1=C\c1ccc(SCc2ccco2)o1 | 5.0 | 15.9 | 20.1 | . | 68.7* | 19.9 | 55.0*
CCCCCCCCN1C(=O)[C@@H](CC(=O)N2CCCCC2)C[C@@]2(C(=O)OC)C1=C[C@H](COCc1ccccc1)O[C@@H]2C | . | . | . | 4.1 | . | . | .
O=C(O)CN1C(=O)/C(=C\c2cc(Br)ccc2OCc2ccc([N+](=O)[O-])cc2)SC1=S | 8.2 | 12.1 | -50.1 | 17.4 | 58.9* | 6.2 | 58.1*
N#Cc1c(-c2cccc(Br)c2)cc(-c2ccco2)[nH]c1=O | 7.0 | 23.0 | 15.0 | 10.6 | 45.3* | 4.8 | 32.2*
CC(C)N1CCCCC(NC(=O)Cc2ccccc2)C1=O (stereo not drawn) | . | . | . | -4.7 | . | . | .
CCC(=O)NCC[C@@H]1CCc2ccc3c(c21)CCO3 | . | . | . | -0.1 | . | . | .
CCCCc1ccc2nc(NC(=O)c3ccco3)sc2c1 | . | . | . | -12.1 | . | . | .
Cc1ccc(C(=O)N2CCCC(CCC(=O)N3CCN(c4ccccn4)CC3)C2)cc1C (stereo not drawn) | 5.3 | 2.8 | 3.7 | 3.7 | 34.9* | -2.0 | 22.2
CC(=O)OC12CCCN(C1)/C(=C/c1ccccc1)C2 (stereo not drawn) | . | . | . | 4.9 | . | . | .
CC(=O)Oc1cc2cccc(OC(C)=O)c(=O)c2c(OC(C)=O)c1OC(C)=O | 45.5* | 87.8* | 69.8* | . | 90.9* | 44.8* | 33.6*
Cc1cc(C)nc(N/N=C/C2=C(N3CCOCC3)C(=C/c3ccccc3)/CC2)n1 | 3.9 | 2.9 | 0.4 | 14.7 | 64.6* | 1.8 | 82.3*
CCOC(=O)c1c(C)n(-c2ccc(C)cc2)c2ccc(OCC(O)CNCC3CCCO3)cc12 (stereo not drawn) | 5.0 | -1.4 | -50.2 | . | 71.4* | 5.2 | 69.5*
O=C(Nc1ccc(Cl)cc1)C1CCCN1S(=O)(=O)c1cccnc1 (stereo not drawn) | . | . | . | -3.9 | . | . | .
